Changes are numbered by the printed parent chain.
Assays:
Renin [1] = molecular target: T1, Renin (Homo sapiens, UniProt P00797); assay: Inhibition of human recombinant renin using Arg-Glu(EDANS)-Ile-His-Pro-Phe-His-Leu-Val-Ile-His-Thr-Lys (DABCYL)-Arg as substrate incubated for 10 mins prior to substrate addition measured after 90 mins by fluorescence assay
T1 sequence (P00797 whole entry): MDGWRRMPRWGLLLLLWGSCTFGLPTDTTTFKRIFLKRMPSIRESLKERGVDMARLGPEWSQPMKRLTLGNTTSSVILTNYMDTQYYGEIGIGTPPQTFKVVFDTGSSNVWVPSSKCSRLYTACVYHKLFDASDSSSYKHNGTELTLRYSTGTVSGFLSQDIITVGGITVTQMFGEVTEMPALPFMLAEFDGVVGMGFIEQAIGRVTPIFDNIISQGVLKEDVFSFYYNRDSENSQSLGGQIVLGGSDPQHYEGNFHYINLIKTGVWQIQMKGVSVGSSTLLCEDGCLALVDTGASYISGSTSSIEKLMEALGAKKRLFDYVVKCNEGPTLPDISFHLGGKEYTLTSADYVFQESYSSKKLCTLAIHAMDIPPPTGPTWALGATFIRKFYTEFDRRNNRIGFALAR
Method in brief: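 Trypsin-activated recombinant human renin in 50 mM Tris-HCl pH 7.9, 100 mM NaCl, preincubated with compound 10 min at room temperature; FRET substrate Arg-Glu(EDANS)…Lys(DABCYL)-Arg added, 90 min at 37 °C.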

Heart [2] = assay: Cardiotoxicity in anesthetized New Zealand White rabbit heart assessed as prolongation of QRS width at 10 uM after 20 mins relative to baseline; format: toxicity, tissue-based, Oryctolagus cuniculus
Method in brief: (§1)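 Isolated Langendorff-perfused hearts from female NZW rabbits anesthetized with thiopental 30 mg/kg iv; heart excised into chilled Krebs-Henseleit solution. After parameters stabilized, compound perfused at 10, 30 and 100 µM for 20 min; ECG changes expressed as % change from baseline.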

Heart [3] = assay: Cardiotoxicity in anesthetized New Zealand White rabbit heart assessed as prolongation of QTc interval at 30 uM after 20 mins relative to baseline; format: toxicity, tissue-based, Oryctolagus cuniculus; method in brief: as §1
Renin [4] = molecular target: T2, Renin (Macaca fascicularis, UniProt Q6DLS0); assay: Inhibition of renin in cynomolgus monkey plasma after 1 hr by RIA
T2 sequence (Q6DLS0 whole entry): T1 sequence (P00797 whole entry) with T68A, I214L, S235A
Method in brief: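 Pooled mixed-gender EDTA cynomolgus monkey plasma with pH adjusting solution and Inhibitor A, compound in 1% DMSO final, incubated 1 h at 37 °C. Angiotensin I by competitive RIA; uninhibited and 4 °C controls define % inhibition; IC50 from four-parameter fit; ratio is compound IC50 over aliskiren IC50 in same plasma batch; ≥2 replicates.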

Heart [5] = assay: Cardiotoxicity in anesthetized New Zealand White rabbit heart assessed as prolongation of QRS width at 30 uM after 20 mins relative to baseline; format: toxicity, tissue-based, Oryctolagus cuniculus; method in brief: as §1
Heart [6] = assay: Cardiotoxicity in anesthetized New Zealand White rabbit heart assessed as prolongation of QTc interval at 10 uM after 20 mins relative to baseline; format: toxicity, tissue-based, Oryctolagus cuniculus; method in brief: as §1
Heart [7] = assay: Cardiotoxicity in anesthetized New Zealand White rabbit heart assessed as prolongation of […] at 30 uM after 20 mins relative to baseline; format: toxicity, tissue-based, Oryctolagus cuniculus; method in brief: as §1
Heart [8] = assay: Cardiotoxicity in anesthetized New Zealand White rabbit heart assessed as prolongation of heart rate at 10 uM after 20 mins relative to baseline; format: toxicity, tissue-based, Oryctolagus cuniculus; method in brief: as §1
Heart [9] = assay: Cardiotoxicity in anesthetized New Zealand White rabbit heart assessed as prolongation of heart rate at 30 uM after 20 mins relative to baseline; format: toxicity, tissue-based, Oryctolagus cuniculus; method in brief: as §1
Rattus norvegicus [10] = assay: Cardiotoxicity in Sprague-Dawley rat electrophysiology model assessed as QRS complex abnormalities at 10 mg/kg, iv by ECG analysis; format: toxicity, organism-based; set-up: dose 10 mg/kg, route intravenous; settings: in vivo
Method in brief: (§2)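 Male Sprague-Dawley rats anesthetized with inactin 100 mg/kg ip; surface lead II ECG recorded continuously. Compounds given as iv bolus via right jugular vein catheter after stabilization; QRS complex abnormality scored as no, moderate or severe change; n = 2 at 10 mg/kg.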

Heart [11] = assay: Cardiotoxicity in anesthetized New Zealand White rabbit heart assessed as prolongation of […] at 10 uM after 20 mins relative to baseline; format: toxicity, tissue-based, Oryctolagus cuniculus; method in brief: as §1
[12] = molecular target: T3, Renin (Macaca fascicularis) (UniProt Q6DLS0); assay: Ratio of compound IC50 to aliskiren IC50 for renin in cynomolgus monkey plasma
T3 sequence (whole entry): T1 sequence (P00797 whole entry) with T68A, I214L, S235A

[13] = Cmax in cynomolgus monkey at 3 mg/kg, po by HPLC-MS/MS analysis; format: ADME, organism-based, Macaca fascicularis; set-up: dose 3 mg/kg, route oral; settings: in vivo
Method in brief: (§3)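 Blood sampled over 24 h, at least 7 time points; plasma levels by HPLC-MS/MS; parameters from non-compartmental analysis of concentration-time curves.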

[14] = AUC (0 to 24 hrs) in cynomolgus monkey at 3 mg/kg, po by HPLC-MS/MS analysis; format: ADME, organism-based, Macaca fascicularis; set-up: time < 24 hr, dose 3 mg/kg, route oral; settings: plasma; method in brief: as §3
Rattus norvegicus [15] = assay: Cardiotoxicity in Sprague-Dawley rat electrophysiology model assessed as QRS complex abnormalities at 10 mg/kg, iv; format: toxicity, organism-based; set-up: dose 10 mg/kg, route intravenous; settings: in vivo; method in brief: as §2
Heart [16] = assay: Cardiotoxicity in anesthetized New Zealand White rabbit heart assessed as ventricular tachycardia and ventricular fibrillation at 30 uM after 20 mins; format: toxicity, tissue-based, Oryctolagus cuniculus; method in brief: as §1

| SMILES | IC50 (Renin [1]) | IC50 (Renin [4]) | Activity (Rattus norvegicus [10]) | Ratio IC50 [12] | further results |
| --- | --- | --- | --- | --- | --- |
| CC[C@H](C[C@H](O)[C@@H](N)CN1CC(=O)N(c2ccccc2Cl)CC1(C)C)C(=O)NCC(C)(C)CO.O=C(O)/C=C/C(=O)O | 1.6 nM | 5.2 nM | Non-toxic | 0.8 | Activity (Heart [2]): 3.8%; Activity (Heart [3]): -5.4%; Activity (Heart [5]): 1.7%; Activity (Heart [6]): -2.1%; Activity (Heart [7]): 3.4%; Activity (Heart [8]): -3.5%; Activity (Heart [9]): -4.3%; Activity (Heart [11]): -7.8% |
| CC(C)[C@H](C[C@H](O)[C@@H](N)CN1CC(=O)N(c2ccccc2Cl)CC1(C)C)C(=O)N[C@H]1CC[C@H](O)CC1.O=C(O)/C=C/C(=O)O | 1.4 nM | 4.3 nM | Non-toxic | 0.8 | Cmax [13]: 19 ng/mL; AUC(0-t) at 24 h [14]: 75 ng·h/mL |
| CCN(CC)CC(=O)Nc1c(C)cccc1C [LIDOCAINE] | – | – | – | – | Activity (Rattus norvegicus [15]): Toxic |
| CC(C)[C@H](C[C@H](O)[C@@H](N)CN1CC(=O)N(c2ccccc2Cl)CC1(C)C)C(=O)Nc1ccc(F)cn1.O=C(O)/C=C/C(=O)O | 0.9 nM | 3.4 nM | Toxic | 0.5 | Activity (Heart [2]): 74.7%; Activity (Heart [6]): 13.5%; Activity (Heart [8]): -3.7%; Activity (Heart [11]): 64.1%; Activity (Heart [16]): Toxic |
| CN1CC(=O)N(c2ccccc2Cl)CC1(C)C | – | – | – | – | Activity (Rattus norvegicus [15]): Non-toxic |
| CC(C)[C@H](C[C@H](O)[C@@H](N)CN1CC(=O)N(c2ccccc2Cl)CC1(C)C)C(=O)NCC(C)(C)CO.O=C(O)/C=C/C(=O)O | 1.7 nM | 9.6 nM | Toxic | 0.8 | – |
| CC(C)[C@H](C[C@H](O)[C@@H](N)CN1CC(=O)N(c2ccccc2Cl)CC1(C)C)C(=O)Nc1ncc(F)cc1F.O=C(O)/C=C/C(=O)O | 1.7 nM | 3.3 nM | Toxic | 0.7 | – |
| CC[C@H](C[C@H](O)[C@@H](N)CN1CC(=O)N(c2ccccc2Cl)CC1(C)C)C(=O)NCC(CC)(CC)CO.O=C(O)/C=C/C(=O)O | 1 nM | 3 nM | Toxic | 0.8 | – |
| Cc1ccc(F)cc1N1CC(C)(C)N(C[C@H](N)[C@@H](O)C[C@H](C(=O)Nc2cccnc2)C(C)C)CC1=O.O=C(O)/C=C/C(=O)O | 2.4 nM | 33 nM | Toxic | 3.3 | – |
| CC(C)[C@H](C[C@H](O)[C@@H](N)CN1CC(=O)N(c2ccccc2Cl)CC1(C)C)C(=O)Nc1ccc(F)c(F)c1.O=C(O)/C=C/C(=O)O | 1.9 nM | 21 nM | Toxic | 4.5 | – |
| CC[C@H](C[C@H](O)[C@@H](N)CN1CC(=O)N(c2ccccc2Cl)CC1(C)C)C(=O)Nc1ccc(OC)cc1.O=C(O)/C=C/C(=O)O | 1.4 nM | 11 nM | Toxic | 2.1 | – |
| CC(C)CNC(=O)C(C)(C)C[C@H](O)[C@@H](N)CN1CC(=O)N(c2cc(F)ccc2Cl)CC1(C)C.O=C(O)/C=C/C(=O)O | 97 nM | 738 nM | Toxic | 132 | – |
| CC[C@H](C[C@H](O)[C@@H](N)CN1CC(=O)N(c2ccccc2Cl)CC1(C)C)C(=O)NCC1(CO)CCCC1.O=C(O)/C=C/C(=O)O | 1.1 nM | 3 nM | Toxic | 0.7 | – |
| COC(=O)C(C)(C)CNC(=O)[C@@H](C[C@H](O)[C@@H](N)CN1CC(=O)N(c2ccccc2Cl)CC1(C)C)C(C)C.O=C(O)/C=C/C(=O)O | 1.8 nM | 23 nM | Toxic | 1.6 | – |
| CC(C)[C@H](C[C@H](O)[C@@H](N)CN1CC(=O)N(c2ccccc2Cl)CC1(C)C)C(=O)NC12CC3CC(CC(O)(C3)C1)C2.O=C(O)/C=C/C(=O)O | 2 nM | 6.5 nM | Toxic | 0.7 | – |
| CC[C@H](C[C@H](O)[C@@H](N)CN1CC(=O)N(c2ccccc2Cl)CC1(C)C)C(=O)NC1C2CC3CC1CC(C(N)=O)(C3)C2.O=C(O)/C=C/C(=O)O (stereo partly specified) | 1.3 nM | 1.2 nM | – | 0.5 | Cmax [13]: 19 ng/mL; AUC(0-t) at 24 h [14]: 90 ng·h/mL |
| CC[C@H](C[C@H](O)[C@@H](N)CN1CC(=O)N(c2cc(F)ccc2C)CC1(C)C)C(=O)N[C@H]1C2CC3CC1C[C@](O)(C3)C2.O=C(O)/C=C/C(=O)O | 1.6 nM | 4.6 nM | Non-toxic | 0.9 | – |
| CC(C)[C@H](C[C@H](O)[C@@H](N)CN1CC(=O)N(c2ccccc2Cl)CC1(C)C)C(=O)NCC(C)(C)O.O=C(O)/C=C/C(=O)O | 2.4 nM | 15 nM | Non-toxic | 1.9 | – |
| CC[C@H](C[C@H](O)[C@@H](N)CN1CC(=O)N(c2ccccc2Cl)CC1(C)C)C(=O)Nc1ccc(F)cn1.O=C(O)/C=C/C(=O)O | 1 nM | 2.1 nM | Toxic | 0.6 | – |
